Screening results (PubChem)
An excerpt weighted towards active compounds, which were near 1.5% of everything screened.
Cneo AK release: causes C. neoformans cell lysis. adenylate kinase release luminescence, 4 h; normalised: neutral wells 0, clomiphene wells 100. lysis activity, % at 15 µM. 360,000 tested, 0.2% active;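 active = mean lysis activity across replicates of at least 80%, whatever share of replicates individually reach that level; inactive = mean lysis activity below 80%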
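Test system: log-phase Cryptococcus neoformans yeast cells. Input: 5 × 10^6 yeast cells/mL. Medium: fresh YPD growth medium. Doses: single dose. Incubation: static 4 h at 37 °C with compound, 1 h detection. Measured by: luminescent adenylate kinase detection reagent. Read-out: signal increase indicating cell lysis. Benchmarks: Clomiphene.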
C2C12 statin: suppressors of simvastatin-induced myotoxicity in C2C12 myotubes; ATP luminescence, 48 h; scaled: DMSO 0, geranylgeraniol control 100; rescue of ATP level, % at 7.49 µM; 330,000 tested, 0.78% active; AID 602340;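 active = mean ATP rescue above about 67%, or every replicate alone reaching that limit, limit read from the data, passing the limit was not always enough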;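 also: myotubes were challenged with 10 µM simvastatin during compound exposure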
Mot1-301 SUMO: blocks SUMOylation pathway, rescuing yeast Mot1-301 growth; S. cerevisiae Mot1-301 growth rescue, ATP luminescence, 38.5C; percent above DMSO median, 100 means doubled; growth rescue, % at 18.8 µM; 320,000 tested, 1% active; AID 2716;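 active = every valid replicate shows activation above 250% relative to neutral control wells; inactive = the rest, any valid replicate at or below 250%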;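 also: OY570 slx delta 5 strain wells were the positive control but not used for scaling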
The depositor's hits bear a star; nt = no result given; ! = a repeat was not active.

SMILES | Cneo AK release | C2C12 statin | Mot1-301 SUMO
COc1cc2c(cc1OC)CN1CCc3cc(OC)c(OC)cc3C1C2 (centres undefined) | -1 | -4 | nt
COc1cccc(CN(C)C(=O)CCc2nnc(-c3ccsc3)o2)c1 | nt | nt | 3
O=C(COc1ccc(Cl)cc1)NCCCn1ccnc1 | 0 | 72* | -7
CCCCCn1c(CN2CCN(c3cccc(Cl)c3)CC2)nc2c1c(=O)[nH]c(=O)n2C | nt | 3 | -8
O=C(Nc1nc(NC(=O)c2ccco2)n(-c2ccccc2)n1)c1ccccc1 | 0 | 94* | 3
COc1cc(-c2nc3ccc4ccccc4c3c3c2CCC3)cc(OC)c1O | nt | nt | 75
C[C@H](CO)N1C[C@H](C)[C@@H](CN(C)S(=O)(=O)c2cccs2)Oc2c(NS(C)(=O)=O)cccc2C1=O | 0 | -14 | nt
C[C@@H]1CN([C@@H](C)CO)C(=O)c2cc(NS(=O)(=O)c3ccc(Cl)cc3)ccc2O[C@H]1CN(C)C(=O)Nc1ccc(F)cc1 | -1 | 0 | nt
COc1ccc(S(=O)(=O)N[C@@H]2C=C[C@H](CC(=O)N3CCC(Cc4ccccc4)CC3)O[C@H]2CO)cc1 | 3 | 6 | nt
Cc1ccc(NC(=O)C2CCN(S(C)(=O)=O)CC2)cc1C | -2 | 3 | -10
CN1CCCC(OC(=O)c2cc(Br)ccc2Cl)C1 (centres undefined) | 3 | -1 | 260*
C[C@H]1CN([C@@H](C)CO)S(=O)(=O)c2ccc(Br)cc2O[C@@H]1CN(C)C(=O)CCN1CCCCC1 | 80*! | -4 | nt
CCOc1ccccc1NC(=O)C1CCCN(S(=O)(=O)c2ccc(OC)c(C)c2)C1 (centres undefined) | 0 | 122* | -2
C[C@H](CO)N1C[C@H](C)[C@H](CN(C)CC2CC2)Oc2ccc(NC(=O)CCCCCC(=O)Nc3ccccc3N)cc2CC1=O | -2 | 12 | nt
C[C@H]1CN([C@@H](C)CO)C(=O)c2cccc(NS(C)(=O)=O)c2O[C@H]1CN(C)C(=O)NC1CCCCC1 | -2 | -15 | nt
COc1cc([N+](=O)[O-])cc(/C=N/NC(=O)CSc2nnc(-c3ccccc3)n2C)c1O | nt | nt | 77
C[C@@H]1CN([C@H](C)CO)S(=O)(=O)c2ccc(C#CC3CC3)cc2O[C@@H]1CN(C)CC1CCOCC1 | -2 | -3 | nt
O=C(C[C@H]1CC[C@@H]2[C@H](COC[C@H](O)CN2C(=O)Nc2ccccc2)O1)NC1Cc2ccccc2C1 | 42 | 16 | nt
C[C@H]1CN([C@@H](C)CO)C(=O)Cc2cc(NC(=O)Nc3ccc4c(c3)OCO4)ccc2O[C@H]1CN(C)Cc1ccc(-c2ccccc2)cc1 | 0 | 12 | nt
O=C(CCCNC(=O)c1ccc(Cl)cc1)Nc1ncccc1O | 1 | nt | 143
COc1ccccc1-c1cnc2c(c1)C(=O)N([C@H](C)CO)C[C@H](C)[C@H](CN(C)Cc1ccncc1)O2 | 1 | -3 | nt
Cc1cccc(N(C(=O)CS(=O)CC(=O)Nc2ccc3c(c2)OCO3)C(C)C(=O)NC2CCCC2)c1C (centres undefined) | nt | nt | 11
CCNC(=O)C[C@H]1CC[C@@H]2[C@H](COC[C@@H](O)CN2C(=O)Nc2c(C)noc2C)O1 | -2 | 2 | nt
CCOC(=O)C(=O)/C(=C\N(C)C)c1onc(-c2c(Cl)cccc2Cl)c1C(=O)OC | 0 | 85* | -11
NS(=O)(=O)c1ccc(N=C2C(=O)Nc3ccccc32)cc1 | 6 | 11 | 1
SMILES | Cneo AK release | C2C12 statin | Mot1-301 SUMO
COc1ccc(-c2cc(C(F)(F)F)nc(S(C)(=O)=O)n2)cc1 | nt | 14 | 589*
C[C@@H]1CN([C@@H](C)CO)C(=O)Cc2cc(NC(=O)c3ccncc3)ccc2O[C@H]1CN(C)Cc1ccc(Oc2ccccc2)cc1 | 4 | 11 | nt
CC(=O)N(c1ccc(Br)cc1)C1C=CS(=O)(=O)C1 (centres undefined) | 1 | -9 | 25
C[C@@H]1CN([C@H](C)CO)C(=O)Cc2cc(N(C)C)ccc2O[C@H]1CN(C)C(=O)Nc1ccc(C(F)(F)F)cc1 | -9 | 3 | nt
O=C(O)C1=NN(c2ccccc2)C(=O)CC1 | 4 | 7 | 102
C[C@@H]1CN([C@@H](C)CO)C(=O)c2cc(NC(=O)c3ccccc3)ccc2O[C@@H](C)CCCCO[C@@H]1CN(C)Cc1ccncc1 | 1 | 15 | nt
C[C@H]1CN([C@@H](C)CO)C(=O)c2cc(C#Cc3cccnc3)cnc2O[C@@H]1CN(C)Cc1ccncc1 | -1 | -33 | nt
C[C@@H]1CCCCO[C@H](CN(C)C(=O)Nc2cccc3ccccc23)[C@H](C)CN([C@@H](C)CO)C(=O)c2cc(N(C)C)ccc2O1 | -6 | 71* | nt
COc1ccc([Si](C)(C)[C@@H]2[C@@H](CCO)O[C@]3(C(=O)N4c5c(cc(OC)cc53)C(C)=CC4(C)C)[C@H]2C)cc1 | -9 | nt | nt
O=C(CCCc1c[nH]c2ccccc12)Nc1ccc(S(=O)(=O)Nc2ncccn2)cc1 | -2 | -3 | 759*
O=c1c2cc([N+](=O)[O-])ccc2sn1-c1ccccc1 | -8 | -12 | nt
C/C=C/c1cnc2c(c1)C(=O)N([C@H](C)CO)C[C@@H](C)[C@@H](CN(C)Cc1ccc(F)cc1)O2 | 1 | 19 | nt
O=C(Cc1n[nH]c(=O)c2ccccc12)NCc1ccc(Cl)cc1 | 3 | 4 | -12
Cc1cccc(NC(=O)CSc2cccc3cccnc23)c1 | 20 | 9 | -7
C[C@@H]1CN([C@H](C)CO)C(=O)c2cc(NS(=O)(=O)c3cccs3)ccc2O[C@@H](C)CCCCO[C@@H]1CN(C)Cc1ccc(C(F)(F)F)cc1 | 0 | 92* | nt
C[C@H](CO)N1C[C@H](C)[C@@H](CN(C)C)OCCCC[C@H](C)Oc2ccc(NS(C)(=O)=O)cc2C1=O | nt | 6 | nt
CCN(CC)S(=O)(=O)c1ccc(S(=O)(=O)N(Cc2ccccn2)Cc2ccco2)cc1 | 4 | 1 | -13
Cc1ccc(O)c(C2=NNC(O)(C(F)(F)F)C2)c1 (centres undefined) | nt | nt | 340*
Cc1ccc(-c2nnc(SCC(=O)N3CCCC3)o2)cc1 | nt | nt | 22
CCCn1c(SCC(=O)Nc2ccc(OCC)cc2)nnc1C(C)C | 1 | nt | 344*
CCn1c(CSc2nc(C)cc(C)n2)nnc1SCC(=O)Nc1nc(-c2ccccc2)cs1 | 1 | 117* | -9
